Results reported in ChEMBL document CHEMBL1126988, “Quinolone antibacterials containing the new 7-[3-(1-aminoethyl)-1- pyrrolidinyl] side chain: the effects of the 1-aminoethyl moiety and its stereochemical configurations on potency and in vivo efficacy” (J Med Chem, 1993).
Converted amounts (≈) assume the structure as drawn.

Key:
Assay type in all cases: functional
Klebsiella pneumoniae = assay: Minimum inhibitory concentration was evaluated in vitro against Klebsiella pneumoniae MGH2
In short: (§1)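 Standard microtitration broth assay against a panel of 10 Gram-positive and Gram-negative organisms. MIC read in µg/mL and averaged over multiple experiments.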

Streptococcus pyogenes [1] = assay: Minimum inhibitory concentration was evaluated in vitro against Streptococcus pyogenes C 203; in short: as §1
Streptococcus pyogenes [2] = assay: Compounds were evaluated in vivo for antibacterial activity for mouse protection against Streptococcus pyogenes C 203 after oral administration; conditions: for ED50: Streptococcus pyogenes, C 203, po, read-out: PD50
Providencia rettgeri = assay: Minimum inhibitory concentration was evaluated in vitro against Providencia rettgeri M1771; in short: as §1
Streptococcus pyogenes [3] = assay: Antibacterial activity measured as mouse protection against Streptococcus pyogenes C 203 after subcutaneous administration; conditions: for ED50: Streptococcus pyogenes, C 203, sc, read-out: PD50
Escherichia coli [4] = assay: Antibacterial activity against Escherichia coli Vogel after oral administration in mouse; conditions: for ED50: Escherichia coli, po, read-out: PD50
Staphylococcus aureus [5] = assay: Minimum inhibitory concentration was evaluated in vitro against Staphylococcus aureus H 228; in short: as §1
Enterobacter cloacae = assay: Minimum inhibitory concentration in vitro against Enterobacter cloacae MA 2646
Staphylococcus aureus [6] = assay: Minimum inhibitory concentration was evaluated in vitro against Staphylococcus aureus UC 76; in short: as §1
Pseudomonas aeruginosa = assay: Minimum inhibitory concentration was evaluated in vitro against Pseudomonas aeruginosa UI-18; in short: as §1
Escherichia coli [7] = assay: Antibacterial activity against Escherichia coli Vogel after subcutaneous administration in mouse; conditions: for ED50: Escherichia coli, sc, read-out: PD50
Streptococcus pneumoniae = assay: Minimum inhibitory concentration was evaluated in vitro against Streptococcus pneumoniae SV-1; in short: as §1
Escherichia coli [8] = assay: Antibacterial activity in vitro against Escherichia coli Vogel; in short: as §1
Enterococcus faecalis = assay: Minimum inhibitory concentration was evaluated in vitro against Enterococcus faecalis MGH-2; in short: as §1
[9] = Klebsiella pneumoniae, read-out: MIC
[10] = Streptococcus pyogenes, read-out: MIC
[11] = Providencia rettgeri, read-out: MIC
[12] = Staphylococcus aureus, read-out: MIC
[13] = Enterobacter cloacae, read-out: MIC
[14] = Pseudomonas aeruginosa, read-out: MIC
[15] = Streptococcus pneumoniae, read-out: MIC
[16] = Escherichia coli, read-out: MIC
[17] = Enterococcus faecalis, read-out: MIC

Row | SMILES | MIC (Klebsiella pneumoniae; [9]) [mg/L] | MIC (Streptococcus pyogenes [1]; [10]) [mg/L] | ED50 (Streptococcus pyogenes [2]) [mg/kg] | MIC (Providencia rettgeri; [11]) [mg/L] | ED50 (Streptococcus pyogenes [3]) [mg/kg] | ED50 (Escherichia coli [4]) [mg/kg] | MIC (Staphylococcus aureus [5]; [12]) [mg/L] | MIC (Enterobacter cloacae; [13]) [mg/L] | MIC (Staphylococcus aureus [6]; [12]) [mg/L] | MIC (Pseudomonas aeruginosa; [14]) [mg/L] | ED50 (Escherichia coli [7]) [mg/kg] | MIC (Streptococcus pneumoniae; [15]) [mg/L] | MIC (Escherichia coli [8]; [16]) [mg/L] | MIC (Enterococcus faecalis; [17]) [mg/L] | other results
1 | CN[C@H](C)[C@@H]1CCN(c2c(F)cc3c(=O)c(C(=O)O)cn(C4CC4)c3c2OC)C1 | 0.2 (≈ 0.496 µM) | 0.025 (≈ 0.062 µM) | 4 | 0.4 (≈ 0.991 µM) | 1 | 12 | 0.05 (≈ 0.124 µM) | 0.1 (≈ 0.248 µM) | 0.013 (≈ 0.0322 µM) | 3.1 (≈ 7.68 µM) | 3 | 0.013 (≈ 0.0322 µM) | 0.1 (≈ 0.248 µM) | 0.05 (≈ 0.124 µM) | –
2 | CC(N)C1CCN(c2c(F)cc3c(=O)c(C(=O)O)cn(C4CC4)c3c2F)C1 (racemic) | 0.013 (≈ 0.0344 µM) | 0.006 (≈ 0.0159 µM) | 0.4 | 0.025 (≈ 0.0662 µM) | 0.1 | 2 | 0.013 (≈ 0.0344 µM) | 0.013 (≈ 0.0344 µM) | 0.003 (≈ 0.00795 µM) | 0.4 (≈ 1.06 µM) | 0.3 | 0.006 (≈ 0.0159 µM) | 0.013 (≈ 0.0344 µM) | 0.006 (≈ 0.0159 µM) | –
3 | NCC1CCN(c2c(F)cc3c(=O)c(C(=O)O)cn(C4CC4)c3c2F)C1 (centres undefined) | 0.05 (≈ 0.138 µM) | 0.003 (≈ 0.00826 µM) | 4 | 0.1 (≈ 0.275 µM) | 0.4 | 6 | 0.013 (≈ 0.0358 µM) | 0.013 (≈ 0.0358 µM) | 0.003 (≈ 0.00826 µM) | 0.2 (≈ 0.55 µM) | 1 | 0.006 (≈ 0.0165 µM) | 0.025 (≈ 0.0688 µM) | 0.013 (≈ 0.0358 µM) | –
4 | CNCC1CCN(c2nc3c(cc2F)c(=O)c(C(=O)O)cn3C2CC2)C1 (centres undefined) | 0.2 (≈ 0.555 µM) | 0.05 (≈ 0.139 µM) | 21 | 0.4 (≈ 1.11 µM) | 7 | 3 | 0.2 (≈ 0.555 µM) | 0.2 (≈ 0.555 µM) | 0.025 (≈ 0.0694 µM) | 0.8 (≈ 2.22 µM) | 1 | 0.025 (≈ 0.0694 µM) | 0.1 (≈ 0.277 µM) | 0.2 (≈ 0.555 µM) | –
5 | CCn1cc(C(=O)O)c(=O)c2cc(F)c(N3CCC(C(C)NC)C3)c(OC)c21 (racemic) | 0.2 (≈ 0.511 µM) | 0.013 (≈ 0.0332 µM) | 2 | 0.4 (≈ 1.02 µM) | 0.3 | 22 | 0.025 (≈ 0.0639 µM) | 0.8 (≈ 2.04 µM) | 0.003 (≈ 0.00766 µM) | 1.6 (≈ 4.09 µM) | 4 | 0.013 (≈ 0.0332 µM) | 0.2 (≈ 0.511 µM) | 0.025 (≈ 0.0639 µM) | –
6 | CCNCC1CCN(c2cc3c(cc2F)c(=O)c(C(=O)O)cn3C2CC2)C1 (centres undefined) | – | – | – | – | 5 | – | – | – | 0.013 (≈ 0.0348 µM) | – | 3 | – | – | – | –
7 | CCN[C@@H](C)[C@@H]1CCN(c2nc3c(cc2F)c(=O)c(C(=O)O)cn3C2CC2)C1 | – | – | – | – | – | – | – | – | – | – | – | – | – | – | MIC (Klebsiella pneumoniae): 0.4 mg/L (≈ 1.03 µM); MIC (Streptococcus pyogenes [1]): 0.4 mg/L (≈ 1.03 µM); PD50 (Streptococcus pyogenes [2]): 15 mg/kg; MIC (Providencia rettgeri): 1.6 mg/L (≈ 4.12 µM); PD50 (Streptococcus pyogenes [3]): 9 mg/kg; PD50 (Escherichia coli [4]): 3 mg/kg; MIC (Staphylococcus aureus [5]): 0.2 mg/L (≈ 0.515 µM); MIC (Enterobacter cloacae): 0.2 mg/L (≈ 0.515 µM); MIC (Staphylococcus aureus [6]): 0.1 mg/L (≈ 0.257 µM); MIC (Pseudomonas aeruginosa): 3.1 mg/L (≈ 7.98 µM); PD50 (Escherichia coli [7]): 1 mg/kg; MIC (Streptococcus pneumoniae): 0.1 mg/L (≈ 0.257 µM); MIC (Escherichia coli [8]): 0.2 mg/L (≈ 0.515 µM); MIC (Enterococcus faecalis): 0.2 mg/L (≈ 0.515 µM)
8 | CCNCC1CCN(c2nc3c(cc2F)c(=O)c(C(=O)O)cn3C2CC2)C1 (centres undefined) | 0.2 (≈ 0.534 µM) | 0.2 (≈ 0.534 µM) | 17 | 0.8 (≈ 2.14 µM) | 8 | 7 | 0.1 (≈ 0.267 µM) | 0.2 (≈ 0.534 µM) | 0.05 (≈ 0.134 µM) | 0.8 (≈ 2.14 µM) | 1 | 0.1 (≈ 0.267 µM) | 0.1 (≈ 0.267 µM) | 0.1 (≈ 0.267 µM) | –
9 | CCn1cc(C(=O)O)c(=O)c2cc(F)c(N3CCC(N)C3)c(OC)c21 (centres undefined) | 0.2 (≈ 0.572 µM) | 0.2 (≈ 0.572 µM) | 74 | 0.4 (≈ 1.14 µM) | 25 | 13 | 0.2 (≈ 0.572 µM) | 0.2 (≈ 0.572 µM) | 0.05 (≈ 0.143 µM) | 0.8 (≈ 2.29 µM) | 7 | 0.4 (≈ 1.14 µM) | 0.2 (≈ 0.572 µM) | 0.4 (≈ 1.14 µM) | –
10 | O=C(O)c1cn(C2CC2)c2cc(N3CCNCC3)c(F)cc2c1=O [CIPROFLOXACIN] | 0.05 (≈ 0.151 µM) | – | – | – | – | 1 | 3.1 (≈ 9.36 µM) | – | – | – | 0.3 | 1.6 (≈ 4.83 µM) | – | – | –
11 | CCN[C@H](C)[C@H]1CCN(c2nc3c(cc2F)c(=O)c(C(=O)O)cn3-c2ccc(F)cc2F)C1 (racemic) | 0.8 (≈ 1.74 µM) | 0.1 (≈ 0.217 µM) | 2 | 1.6 (≈ 3.47 µM) | 2 | 25 | 0.05 (≈ 0.109 µM) | 0.8 (≈ 1.74 µM) | 0.013 (≈ 0.0282 µM) | 3.1 (≈ 6.73 µM) | 13 | 0.1 (≈ 0.217 µM) | 0.4 (≈ 0.869 µM) | 0.2 (≈ 0.434 µM) | –
